In ChEMBL document CHEMBL4725282, “Discovery of a Conformationally Constrained Oxazolidinone with Improved Safety and Efficacy Profiles for the Treatment of Multidrug-Resistant Tuberculosis” (J Med Chem, 2020):

Experiments:
[1] = Apparent permeability in human Caco-2 cells at 50 uM after 1 hr by UPLC analysis; type: ADME, cell-based
How it was run: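 Caco-2 monolayers on Transwells, cultured 21 days, TEER required >500 Ω×cm². Compound at 50 μM added apically, 1 h at 37 °C. Transported compound quantified by UPLC. Papp = (dQ/dt)/(C0×A).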

Cytochrome P450 2C9 = Cytochrome P450 2C9 (Homo sapiens, UniProt P11712); assay: Inhibition of CYP2C9 in human liver microsomes after 20 mins by LC-MS/MS analysis; type: ADME
Cytochrome P450 2C9, sequence (P11712 whole entry): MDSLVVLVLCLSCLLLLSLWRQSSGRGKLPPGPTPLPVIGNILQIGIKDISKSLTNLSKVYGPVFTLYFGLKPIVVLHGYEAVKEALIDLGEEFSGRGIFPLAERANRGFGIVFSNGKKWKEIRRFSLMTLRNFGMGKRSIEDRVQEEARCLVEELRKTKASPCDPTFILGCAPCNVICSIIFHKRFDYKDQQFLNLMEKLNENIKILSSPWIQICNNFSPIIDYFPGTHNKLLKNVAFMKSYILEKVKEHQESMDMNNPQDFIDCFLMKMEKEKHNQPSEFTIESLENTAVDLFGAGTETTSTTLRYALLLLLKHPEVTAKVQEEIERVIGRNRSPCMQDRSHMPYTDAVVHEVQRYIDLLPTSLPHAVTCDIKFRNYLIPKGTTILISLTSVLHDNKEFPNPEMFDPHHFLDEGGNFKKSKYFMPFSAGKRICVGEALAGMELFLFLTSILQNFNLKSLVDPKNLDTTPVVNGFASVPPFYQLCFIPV

[2] = Clearance in Balb/c mouse at 2.5 mg/kg, iv by LC-MS/MS analysis; type: ADME, organism-based; settings: in vivo
How it was run: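 Female BALB/c mice (20–25 g), five per route. Oral dose 25 mg/kg in 0.5% carboxymethyl cellulose; i.v. dose 2.5 mg/kg in 10% DMSO/physiological saline. Blood sampled 5 min–72 h after p.o. and 2 min–48 h after i.v. Analyte quantified by LC/MS/MS (ESI positive, C18, isocratic methanol/water). Parameters from non-compartmental analysis.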

[3] = tested on: Mycobacterium tuberculosis; assay: Antitubercular activity against Mycobacterium tuberculosis H37Rv infected in Balb/c mouse assessed as lung bacterial burden by measuring colony forming unit at 100 mg/kg/day, po administered via gavage 5 times per week for 3 weeks starting from 10 days post-infection and measured 24 hrs post last dose (reference value: 7.102 +/- 0.152 log10CFU); type: functional; settings: time 22 day
How it was run: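 Female SPF BALB/c mice, 6 per group, aerosol-infected with M. tuberculosis H37Rv to deposit 50-100 bacilli per lung. Compound suspended in 0.5% CMC, given by oral gavage from day 10 post-infection, 5 times per week for 3 weeks; controls got 0.5% CMC. Lungs harvested the day after the last dose, homogenised, diluted in HBSS, plated on 7H11 agar in duplicate, incubated 3 weeks at 37 °C. Result expressed as mean log10 CFU; t-test versus control.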

[4] = Genotoxicity in CHO-WBL cells assessed as chromosome aberration at 20 to 150 ug/ml incubated for 3 hrs followed by compound washout and measured after 17 hrs in presence of S9 fraction by Giemsa staining based; type: toxicity, subcellular, Cricetulus griseus; settings: chinese hamster, s9, 3 h, dose 20-150 µg/ml
How it was run: (§1)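 CHO-WBL cells in McCoy's 5A with 10% FBS, seeded 20-24 h before treatment. Compound in DMSO, with or without serum-free S-9 mix. Treatment either 3 h, then HBSS wash and 17 h further culture, or 20 h; harvest at 20 h from treatment start. Colcemid 0.1 μg/mL for the final 2 h, hypotonic KCl, methanol:acetic acid fixation, Giemsa stain. 300 metaphases per concentration (150 per duplicate flask) scored.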

[5] = Toxicity in female Sprague-Dawley rat assessed as abnormalities in urine at 50 to 450 mg/kg/day, po administered for 4 weeks measured within last 7 days of treatment period; type: organism-based; settings: in vivo, 672 h, dose 50-450 mg/kg/day
How it was run: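 SD rats, 6-7 weeks, 12 male and 12 female per group. Oral dosing once daily at 50, 150 or 450 mg/kg/day or vehicle for 4 weeks, then 2-week recovery. 8 per sex dissected after last dose, remaining 4 per sex after 14-day recovery. Body weight, urine, food intake and clinical signs monitored.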

[6] = Toxicity in female Sprague-Dawley rat assessed as ophthalmic changes at 50 to 450 mg/kg/day, po administered for 4 weeks followed by 2 week recovery period measured within 7 days of post recover period; type: organism-based; settings: in vivo, 672 h, dose 50-450 mg/kg/day
How it was run: (§2)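 SD rats, 6-7 weeks old (96 in total), split into vehicle, 50, 150 and 450 mg/kg/day groups of 12 females and 12 males each, given oral doses once daily for 4 weeks, then 2 weeks of recovery. Mortality, body weight, food intake, eyes, urine and neuropsychic signs were observed. Organ and bone marrow histopathology was done on 8 rats per sex per group after the last dose and on the remaining 4 per sex after 14 days of recovery.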

[7] = Toxicity in female Sprague-Dawley rat assessed as histopathological changes at 50 to 450 mg/kg/day, po administered for 4 weeks followed by 2 week recovery period; type: organism-based; settings: in vivo, 672 h, dose 50-450 mg/kg/day; how it was run: as §2
[8] = Toxicity in female Sprague-Dawley rat assessed as histopathological changes in bone marrow at 450 mg/kg/day, po administered for 4 weeks followed by 2 week recovery period; type: organism-based; settings: in vivo, 672 h; how it was run: as §2
[9] = Toxicity in male Sprague-Dawley rat assessed as histopathological changes at 50 to 450 mg/kg/day, po administered for 4 weeks followed by 2 week recovery period; type: organism-based; settings: in vivo, 672 h, dose 50-450 mg/kg/day
[10] = Toxicity in male Sprague-Dawley rat assessed as effect on food consumption at 50 to 450 mg/kg/day, po administered for 4 weeks measured at 1 week interval; type: organism-based; settings: in vivo, 672 h, dose 50-450 mg/kg/day
[11] = Toxicity in male Sprague-Dawley rat assessed as ophthalmic changes at 50 to 450 mg/kg/day, po administered for 4 weeks measured post last dose; type: organism-based; settings: in vivo, 672 h, dose 50-450 mg/kg/day
[12] = Toxicity in male Sprague-Dawley rat assessed as histopathological changes in bone marrow at 450 mg/kg/day, po administered for 4 weeks measured post last dose; type: organism-based; settings: in vivo, 672 h
[13] = Toxicity in female Sprague-Dawley rat assessed as change in mean platelet volume at 50 mg/kg/day, po administered for 4 weeks followed by 2 week recovery period (Rvb =7.1 +/- 0.5 fL); type: organism-based; settings: in vivo, 672 h
[14] = Toxicity in female Sprague-Dawley rat assessed as change in lymphocyte level at 50 mg/kg/day, po administered for 4 weeks followed by 2 week recovery period (Rvb =76.9 +/- 4.6 %); type: organism-based; settings: in vivo, 672 h
[15] = Toxicity in male Sprague-Dawley rat assessed as change in lymphocyte level at 50 mg/kg/day, po administered for 4 weeks followed by 2 week recovery period (Rvb =77.4 +/- 3.7 %); type: organism-based; settings: in vivo, 672 h
[16] = Toxicity in male Sprague-Dawley rat assessed as change in mean platelet volume at 150 mg/kg/day, po administered for 4 weeks followed by 2 week recovery period (Rvb =7.0 +/- 0.4 fL); type: organism-based; settings: in vivo, 672 h
[17] = Toxicity in female Sprague-Dawley rat assessed as change in mean corpuscular hemoglobin at 150 mg/kg/day, po administered for 4 weeks followed by 2 week recovery period (Rvb =18.5 +/- 0.6 pg); type: organism-based; settings: in vivo, 672 h
[18] = Toxicity in male Sprague-Dawley rat assessed as change in neutrophil level at 150 mg/kg/day, po administered for 4 weeks followed by 2 week recovery period (Rvb =15.9 +/- 3.4 %); type: organism-based; settings: in vivo, 672 h
[19] = Toxicity in female Sprague-Dawley rat assessed as change in red blood cell count at 450 mg/kg/day, po administered for 4 weeks followed by 2 week recovery period (Rvb =7.32 +/- 0.20 10^12/L); type: organism-based; settings: in vivo, 672 h
[20] = Toxicity in male Sprague-Dawley rat assessed as change in mean corpuscular hemoglobin at 450 mg/kg/day, po administered for 4 weeks followed by 2 week recovery period (Rvb =18.3 +/- 0.4 pg); type: organism-based; settings: in vivo, 672 h
[21] = Toxicity in male Sprague-Dawley rat assessed as change in hemoglobin count at 450 mg/kg/day, po administered for 4 weeks followed by 2 week recovery period (Rvb =144 +/- 5 g/L); type: organism-based; settings: in vivo, 672 h
[22] = Genotoxicity in CHO-WBL cells assessed as chromosome aberration at 90 to 397.1 ug/ml measured after 20 hrs in presence of S9 fraction by Giemsa staining based; type: toxicity, subcellular, Cricetulus griseus; settings: chinese hamster, s9, 20 h, dose 90-397.1 µg/ml; how it was run: as §1

In the case of CC(=O)NC[C@@H]1OC(=O)N2c3cc(F)c(N4CCSCC4)cc3OC[C@@H]12, the Papp at 1 h, 50 µM [1] is reported as 67.6 ×10⁻⁶ cm/s, the IC50 (Cytochrome P450 2C9) is reported as over 50 µM and the clearance [2] is reported as 36.5 mL/min/kg. For the same compound, the Activity [3] was 1.954 log10CFU, the Activity [4] was “Non-Toxic” and the Activity [5] was “Non-Toxic”. For the same compound, the Activity [6] was “Non-Toxic”, the Activity [7] was “Non-Toxic” and the Activity [8] was “Non-Toxic”. For the same compound, the Activity [9] was “Non-Toxic”, the Activity [10] was “Non-Toxic” and the Activity [11] was “Non-Toxic”. For the same compound, the Activity [12] was “Non-Toxic”, the Activity [13] was 7.1 fL and the Activity [14] was 80.7%. The Activity [15] was 82%, the Activity [16] was 7 fL and the Activity [17] was 18.8 pg. For the same compound, the Activity [18] was 17%, the Activity [19] was 6.53 10^12/L and the Activity [20] was 18.7 pg. The Activity [21] was 139 g/L.

In the case of CC(=O)NC[C@@H]1OC(=O)N2c3cc(F)c(N4CC[S+]([O-])CC4)cc3OC[C@@H]12, the Activity [22] is reported as “Non-Toxic”.
